In ChEMBL document CHEMBL1154096, “Design, synthesis and anticancer evaluation of novel tetrahydroquinoline derivatives containing sulfonamide moiety” (Eur J Med Chem, 2009):
In brackets after ≈: the same amount, converted by molar mass.

Tested on: MCF7
Assay: Cytotoxicity against human MCF7 cells after 48 hrs by SRB assay
Format: functional, cell-based
Conditions: MCF7, 48 h
Summary of the method: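 Cells seeded at 10⁴/well and left 24 h to attach. Compounds dissolved in DMSO, diluted in saline and added to the monolayer in triplicate wells per dose, then incubated 48 h at 37 °C in 5% CO₂. Cells were fixed and stained 30 min with 0.4% SRB in 1% acetic acid, washed four times with 1% acetic acid, and the dye recovered in Tris–EDTA. Absorbance was read, and surviving fraction plotted against concentration.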

**Q.** `Cc1c2c(nc3[nH]c(=S)n(-c4ccc(S(N)(=O)=O)cc4)c(=N)c13)CC(C)(C)CC2=O` was tested. Which IC50 did it give?
**A.** Its IC50 is 4 µg/mL (≈ 9.02 µM).

**Q.** With `Cc1cc(NS(=O)(=O)c2ccc(-n3c(=S)[nH]c4nc5c(c(C)c4c3=N)CCCC5)cc2)no1` as the compound, how does the IC50 read?
**A.** The IC50 was 2.62 µg/mL (≈ 5.43 µM).

**Q.** How did the IC50 turn out when `Cc1c(C#N)c(/N=C/Nc2ccc(S(N)(=O)=O)cc2)nc2c1C(=O)CC(C)(C)C2` was run?
**A.** Its IC50 is 2.62 µg/mL (≈ 6.37 µM).

**Q.** `Cc1c2c(nc3[nH]c(=S)n(-c4ccc(S(=O)(=O)Nc5ncccn5)cc4)c(=N)c13)CC(C)(C)CC2=O` was tested. Which IC50 did it give?
**A.** Its IC50 is 9.19 µg/mL (≈ 17.6 µM).

**Q.** With `Cc1cc(NS(=O)(=O)c2ccc(-n3c(=S)[nH]c4nc5c(c(C)c4c3=N)C(=O)CC(C)(C)C5)cc2)no1` as the compound, how does the IC50 read?
**A.** The IC50 was > 10 µg/mL.

**Q.** For `Cc1c2c(nc3[nH]c(=S)n(-c4ccc(S(=O)(=O)NC(=N)N)cc4)c(=N)c13)CCCC2`, which IC50 is on record?
**A.** The IC50 was 1.28 µg/mL (≈ 2.89 µM).

**Q.** How did the IC50 turn out when `Cc1c2c(nc3ncn(-c4ccc(S(N)(=O)=O)cc4)c(=N)c13)CC(C)(C)CC2=O` was run?
**A.** The IC50 was 1.5 µg/mL (≈ 3.65 µM).

**Q.** How did the IC50 turn out when `Cc1c(C#N)c(/N=C/Nc2ccc(S(N)(=O)=O)cc2)nc2c1CCCC2` was run?
**A.** The IC50 was > 10 µg/mL.

**Q.** For `Cc1cc(NS(=O)(=O)c2ccc(N/C=N/c3nc4c(c(C)c3C#N)C(=O)CC(C)(C)C4)cc2)no1`, which IC50 is on record?
**A.** The IC50 was 1.9 µg/mL (≈ 3.86 µM).

**Q.** For `Cc1cc(NS(=O)(=O)c2ccc(-n3cnc4nc5c(c(C)c4c3=N)C(=O)CC(C)(C)C5)cc2)no1`, which IC50 is on record?
**A.** Its IC50 is 2.6 µg/mL (≈ 5.28 µM).

**Q.** `Cc1c2c(nc3[nH]c(=S)n(-c4ccc(S(=O)(=O)NC(=N)N)cc4)c(=N)c13)CC(C)(C)CC2=O` was tested. Which IC50 did it give?
**A.** The IC50 was 5.17 µg/mL (≈ 10.6 µM).

**Q.** For `Cc1c2c(nc3[nH]c(=S)n(-c4ccc(S(N)(=O)=O)cc4)c(=N)c13)CCCC2`, which IC50 is on record?
**A.** The IC50 was 0.95 µg/mL (≈ 2.37 µM).

**Q.** Which IC50 does the source give for `Cc1cc(NS(=O)(=O)c2ccc(N/C=N/c3nc4c(c(C)c3C#N)CCCC4)cc2)no1` here?
**A.** The IC50 was 1.95 µg/mL (≈ 4.33 µM).

**Q.** With `Cc1c2c(nc3[nH]c(=S)n(-c4ccc(S(=O)(=O)Nc5ncccn5)cc4)c(=N)c13)CCCC2` as the compound, how does the IC50 read?
**A.** Its IC50 is 1.48 µg/mL (≈ 3.09 µM).
